Laboratory results as given in ChEMBL document CHEMBL3864174, “Scaffold-Hopping of Aurones: 2-Arylideneimidazo[1,2-a]pyridinones as Topoisomerase IIα-Inhibiting Anticancer Agents” (ACS Med Chem Lett, 2016).
Calls of active or inactive are those of the source. The rule behind the calls is not given here.

Experiments:
MCF7 [1] = test: Induction of apoptosis in human MCF7 cells assessed as decrease in BCL-XL expression at 50 nM after 48 hrs by Western blot analysis relative to control; format: functional
MCF7 [2] = test: Induction of apoptosis in human MCF7 cells assessed as increase in caspase-3 expression at 50 to 75 nM after 48 hrs by TRITC/DAPI-staining based fluorescent microscopic analysis; format: functional, cell-based
In short: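 Caspase 3 immunocytochemistry in MCF-7 cells after increasing compound concentrations. Signal was expressed as densitometric fold change versus untreated control, with at least three repeats.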

[3] = Downregulation of CDK1 expression in human MCF7 cells at 75 nM after 48 hrs by Western blot analysis relative to control; format: functional, cell-based
In short: (§1)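 Western blot of MCF-7 lysates after treatment across a concentration series. Probes were CDK1, pCDK1 (Thr 161) and cleaved caspase 3 (17 kDa). Bands were quantified by densitometry as fold change versus untreated control, with at least three repeats.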

[4] = Cytotoxicity against African green monkey Vero cells assessed as cells growth inhibition after 48 hrs by MTT assay; format: toxicity, cell-based, Chlorocebus sabaeus
In short: (§2)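 MTT colorimetric assay. HEK-293T (kidney line) and VERO cells were tested, and the IC50 was taken as the concentration giving 50% growth inhibition.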

HEK-293T [5] = test: (§3) Cytotoxicity against HEK293T cells assessed as cells growth inhibition after 48 hrs by MTT assay; format: functional, cell-based; settings: Homo sapiens; in short: as §2
[6] = as §3; format: functional, cell-based; settings: Homo sapiens, HEK-293T; in short: as §2
[7] = Downregulation of p53 expression in human MCF7 cells at 75 nM after 48 hrs by Western blot analysis relative to control; format: functional, cell-based
MCF7 [8] = test: Antiinvasive activity in human MCF7 cells assessed as reduction in number of invaded colonies at 25 to 75 nM after 48 hrs by crystal violet-staining based colony counting; format: functional, cell-based
In short: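 Matrigel invasion assay in MCF-7 cells exposed to rising compound concentrations; read-out is the number of invaded colonies versus an untreated control.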

MCF7 [9] = test: Induction of apoptosis in human MCF7 cells assessed as decrease in BCL-XL expression at 75 nM after 48 hrs by Western blot analysis relative to control; format: functional
HEK-293T [10] = test: (§4) Cytotoxicity against HEK293T cells assessed as reduction in colony formation after 48 hrs by crystal violet-staining based assay; format: functional; settings: Homo sapiens
[11] = as §4; format: functional; settings: Homo sapiens, HEK-293T, read-out: LC50 (the source's name)
[12] = Downregulation of p21 expression in human MCF7 cells at 75 nM after 48 hrs by Western blot analysis relative to control; format: functional, cell-based
[13] = target: Cyclin-dependent kinase 1 (Homo sapiens) (UniProt P06493); test: Inhibition of CDK1 phosphorylation at Thr-161 residue in human MCF7 cells at 50 nM after 48 hrs by Western blot analysis relative to control; format: cell-based; in short: as §1
Sequence of Cyclin-dependent kinase 1 (Homo sapiens) (P06493 whole entry, looked up): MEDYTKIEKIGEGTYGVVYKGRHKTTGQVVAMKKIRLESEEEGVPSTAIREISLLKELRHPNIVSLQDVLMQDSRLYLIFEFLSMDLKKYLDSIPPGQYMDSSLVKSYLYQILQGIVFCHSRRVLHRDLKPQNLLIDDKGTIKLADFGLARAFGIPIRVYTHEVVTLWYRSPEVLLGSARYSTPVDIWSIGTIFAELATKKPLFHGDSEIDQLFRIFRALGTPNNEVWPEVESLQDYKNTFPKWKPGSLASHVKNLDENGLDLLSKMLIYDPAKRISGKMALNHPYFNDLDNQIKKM

[14] = Cell cycle arrest in human MCF7 cells assessed as accumulation at G2/M phase at 50 nM after 48 hrs by propidium iodide-staining based FACS analysis (reference value: 41 +/- 2.8 %); format: functional
MCF7 [15] = test: Induction of apoptosis in human MCF7 cells assessed as increase in 17 kDa caspase-3 expression at 50 nM after 48 hrs by Western blot analysis relative to control; format: functional; in short: as §1
[16] = Cytotoxicity against human MDA-MB-468 cells assessed as reduction in cell viability after 48 hrs by MTT assay; format: functional, cell-based; settings: MDA-MB-468, 48 h
[17] = target: DNA topoisomerase 2-alpha (Homo sapiens) (UniProt P11388); test: Inhibition of human Topo2alpha-mediated kDNA decatenation at 100 uM after 30 mins by SDS-based agarose gel electrophoresis
Sequence of DNA topoisomerase 2-alpha (Homo sapiens) (P11388 whole entry): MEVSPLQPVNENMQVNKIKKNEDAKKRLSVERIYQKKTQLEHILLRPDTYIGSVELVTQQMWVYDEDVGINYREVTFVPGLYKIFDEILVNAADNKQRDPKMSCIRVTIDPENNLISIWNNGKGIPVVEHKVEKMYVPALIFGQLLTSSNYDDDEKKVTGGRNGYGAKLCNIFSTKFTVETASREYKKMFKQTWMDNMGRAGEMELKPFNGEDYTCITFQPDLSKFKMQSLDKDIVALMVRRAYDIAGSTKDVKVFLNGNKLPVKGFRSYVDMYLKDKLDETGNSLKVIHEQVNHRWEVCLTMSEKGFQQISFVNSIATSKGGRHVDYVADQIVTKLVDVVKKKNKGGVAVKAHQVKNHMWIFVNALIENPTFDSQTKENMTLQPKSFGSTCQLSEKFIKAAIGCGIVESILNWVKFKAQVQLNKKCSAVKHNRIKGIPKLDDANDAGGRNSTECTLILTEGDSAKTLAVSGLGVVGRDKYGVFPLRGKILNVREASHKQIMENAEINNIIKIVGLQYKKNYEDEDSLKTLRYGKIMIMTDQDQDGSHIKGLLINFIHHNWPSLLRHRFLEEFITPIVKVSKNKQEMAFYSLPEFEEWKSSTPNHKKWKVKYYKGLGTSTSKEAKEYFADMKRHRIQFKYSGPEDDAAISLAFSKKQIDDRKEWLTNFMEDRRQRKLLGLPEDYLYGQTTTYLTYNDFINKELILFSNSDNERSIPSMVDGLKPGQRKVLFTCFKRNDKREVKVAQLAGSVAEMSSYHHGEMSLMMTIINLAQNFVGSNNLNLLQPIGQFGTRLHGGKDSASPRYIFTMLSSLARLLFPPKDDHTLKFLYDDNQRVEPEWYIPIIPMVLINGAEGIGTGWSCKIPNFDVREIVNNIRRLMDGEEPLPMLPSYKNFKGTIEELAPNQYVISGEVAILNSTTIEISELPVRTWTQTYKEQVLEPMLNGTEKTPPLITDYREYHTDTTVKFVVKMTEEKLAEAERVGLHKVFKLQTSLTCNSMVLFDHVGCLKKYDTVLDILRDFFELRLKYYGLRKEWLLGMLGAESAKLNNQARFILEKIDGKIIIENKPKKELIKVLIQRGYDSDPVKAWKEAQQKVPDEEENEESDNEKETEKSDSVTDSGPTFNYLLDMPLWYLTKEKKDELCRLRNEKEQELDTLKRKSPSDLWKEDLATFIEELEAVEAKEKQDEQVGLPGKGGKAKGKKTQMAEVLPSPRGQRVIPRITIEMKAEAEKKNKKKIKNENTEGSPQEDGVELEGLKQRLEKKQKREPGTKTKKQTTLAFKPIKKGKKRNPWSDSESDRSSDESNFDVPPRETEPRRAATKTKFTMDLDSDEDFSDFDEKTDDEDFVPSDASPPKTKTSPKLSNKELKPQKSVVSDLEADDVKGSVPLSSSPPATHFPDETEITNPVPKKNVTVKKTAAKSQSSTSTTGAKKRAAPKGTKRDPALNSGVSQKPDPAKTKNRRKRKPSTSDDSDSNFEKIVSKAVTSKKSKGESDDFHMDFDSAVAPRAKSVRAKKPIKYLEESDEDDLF

[18] = Cell cycle arrest in human MCF7 cells assessed as accumulation at subG1 phase at 100 nM after 48 hrs by propidium iodide-staining based FACS analysis (reference value: 0.8 +/- 0.1 %); format: functional
[19] = target: Cyclin-dependent kinase 1 (Homo sapiens) (UniProt P06493); test: Inhibition of CDK1 phosphorylation at Thr-161 residue in human MCF7 cells at 75 nM after 48 hrs by Western blot analysis relative to control; format: cell-based; in short: as §1
MCF7 [20] = test: Cytotoxicity against human MCF7 cells assessed as reduction in colony formation after 48 hrs by crystal violet-staining based assay; format: functional, cell-based
MCF7 [21] = test: Induction of apoptosis in human MCF7 cells assessed as 19 kDa caspase-3 expression level at 75 nM after 48 hrs by Western blot analysis relative to control; format: functional
MCF7 [22] = test: Induction of apoptosis in human MCF7 cells assessed as increase in apoptotic nuclei at 75 nM after 48 hrs by DAPI-nuclear staining based fluorescent microscopic analysis relative to control; format: functional
In short: (§5)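 MCF-7 cells exposed to increasing compound concentrations for 48 h before DAPI was added. Nuclei were scored for chromatin condensation and fragmentation, counted as apoptotic nuclei versus untreated cells.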

MCF7 [23] = test: Cytotoxicity against human MCF7 cells assessed as cells growth inhibition after 48 hrs by MTT assay; format: functional, cell-based
[24] = target: DNA topoisomerase 2-alpha (Homo sapiens) (UniProt P11388); test: Poison activity at human Topo2alpha using pUC19 as substrate assessed as DNA cleavage-complex formation at 100 uM measured after 20 mins by ethidium bromide staining based SDS-agarose gel electrophoresis
MCF7 [25] = test: Inhibition of alpha tubulin in human MCF7 cells assessed as formation of abnormal mitotic spindle at 50 to 75 uM by FITC/propidium iodide-staining based assay; format: cell-based
In short: (§6)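 MCF-7 cells were immunostained for α-tubulin with FITC and counterstained with propidium iodide for nuclei. Merged images were inspected for assembly distortion and abnormal mitotic spindles.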

MCF7 [26] = test: Induction of apoptosis in human MCF7 cells assessed as 19 kDa caspase-3 expression level at 50 nM after 48 hrs by Western blot analysis relative to control; format: functional
MCF7 [27] = test: Induction of apoptosis in human MCF7 cells assessed as increase in BAX expression at 75 nM after 48 hrs by Western blot analysis relative to control; format: functional
[28] = Inhibition of tubulin polymerization in human MCF7 cells assessed as suppression of protein assembly after 15 mins by spectrophotometric analysis; format: cell-based
MCF7 [29] = test: Inhibition of topoisomerase in human MCF7 cell nuclear lysates assessed as reduction in relaxation of supercoiled plasmid DNA NFkB substrate at 10 to 75 nM after 30 mins by ethidium bromide-staining based agarose gel electrophoresis
In short: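 Ex vivo topoisomerase assay using MCF-7 nuclear lysate with NFkB plasmid as substrate. Compound ranged from 10 nM to 75 nM, with lanes for plasmid alone and untreated lysate, and an etoposide lane at 45 µM.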

MCF7 [30] = test: Induction of apoptosis in human MCF7 cells assessed as increase in BAX expression at 50 nM after 48 hrs by Western blot analysis relative to control; format: functional
MCF7 [31] = test: Induction of apoptosis in human MCF7 cells assessed as increase in 17 kDa caspase-3 expression at 75 nM after 48 hrs by Western blot analysis relative to control; format: functional; in short: as §1
MCF7 [32] = test: Induction of apoptosis in human MCF7 cells assessed as nuclear fragmentation up to 75 nM after 48 hrs by DAPI-nuclear staining based fluorescent microscopic analysis relative to control; format: functional, cell-based; in short: as §5
[33] = Downregulation of CDK1 expression in human MCF7 cells at 50 nM after 48 hrs by Western blot analysis relative to control; format: functional, cell-based; in short: as §1
[34] = Downregulation of p53 expression in human MCF7 cells at 50 nM after 48 hrs by Western blot analysis relative to control; format: functional, cell-based
[35] = Binding affinity to DNA (unknown origin) assessed as occurrence of hypochromism after 1 hr by UV-Vis spectrophotometric analysis
In short: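 UV absorption of DNA near 260 nm, recorded with and without increasing compound concentrations; hypochromism was taken as the binding read-out.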

MCF7 [36] = test: Induction of apoptosis in human MCF7 cells assessed as chromatin condensation up to 75 nM after 48 hrs by DAPI-nuclear staining based fluorescent microscopic analysis relative to control; format: functional, cell-based; in short: as §5
MCF7 [37] = test: Inhibition of alpha tubulin in human MCF7 cells assessed as distortion in tubulin assembly at 50 to 75 uM by FITC/propidium iodide-staining based assay; format: cell-based; in short: as §6
[38] = Cytotoxicity against human MDA-MB-231 cells assessed as reduction in cell viability after 48 hrs by MTT assay; format: functional, cell-based; settings: MDA-MB-231, 48 h
[39] = Downregulation of p21 expression in human MCF7 cells at 50 nM after 48 hrs by Western blot analysis relative to control; format: functional, cell-based
[40] = Cytotoxicity against African green monkey Vero cells assessed as reduction in colony formation after 48 hrs by crystal violet-staining based assay; format: toxicity, cell-based; settings: chlorocebus sabaeus

Q: With `COc1ccc(/C=C2\N=C3C=CC=CN3C2=O)cc1` as the compound, how does the “fold change (FC)” value (MCF7 [1]) read?
A: 0.9

Q: And the Activity (MCF7 [2])?
A: Dose-dependent effect

Q: What about the fold change (FC) [3] of the same compound?
A: 0.2

Q: And the IC50 at 48 h ([4]; African green monkey (Chlorocebus sabaeus), Vero cells)?
A: 1.5 µM

Q: What about the “growth inhibition (GI)” value ([4]; chlorocebus sabaeus, vero, 48 h) of the same compound?
A: Dose-dependent effect

Q: What about the “growth inhibition (GI)” value (HEK-293T [5]) of the same compound?
A: Dose-dependent effect

Q: And the IC50 [6]?
A: 0.06 µM

Q: What about the fold change (FC) [7] of the same compound?
A: 2.5

Q: What about the Activity (MCF7 [8]) of the same compound?
A: Active

Q: And the “fold change (FC)” value (MCF7 [9])?
A: 0.2

Q: And the Activity (HEK-293T [10])?
A: Dose-dependent effect

Q: And the CC50 [11]?
A: 0.06 µM

Q: What about the fold change (FC) [12] of the same compound?
A: 2.5

Q: And the fold change (FC) [13]?
A: 1.2

Q: What about the Activity [14] of the same compound?
A: 80.1%

Q: And the “fold change (FC)” value (MCF7 [15])?
A: 1.6

Q: And the IC50 [16]?
A: 0.06 µM

Q: And the inhibition [17]?
A: Active

Q: And the Activity [18]?
A: 20.2%

Q: What about the fold change (FC) [19] of the same compound?
A: 2

Q: What about the Activity (MCF7 [20]) of the same compound?
A: Dose-dependent effect

Q: And the “fold change (FC)” value (MCF7 [21])?
A: 1.6

Q: What about the “fold change (FC)” value (MCF7 [22]) of the same compound?
A: >6

Q: And the “growth inhibition (GI)” value (MCF7 [23])?
A: Dose-dependent effect

Q: What about the Activity [24] of the same compound?
A: Active

Q: What about the inhibition (MCF7 [25]) of the same compound?
A: Active

Q: And the “fold change (FC)” value (MCF7 [26])?
A: 1.4

Q: What about the “fold change (FC)” value (MCF7 [27]) of the same compound?
A: 2

Q: What about the IC50 [28] of the same compound?
A: 0.054 µM

Q: What about the inhibition (MCF7 [29]) of the same compound?
A: Active

Q: And the “fold change (FC)” value (MCF7 [30])?
A: 1.2

Q: What about the “fold change (FC)” value (MCF7 [31]) of the same compound?
A: 2

Q: And the Activity (MCF7 [32])?
A: Active

Q: What about the fold change (FC) [33] of the same compound?
A: 0.9

Q: And the fold change (FC) [34]?
A: 1.4

Q: And the Kb [35]?
A: 2e+06 M⁻¹

Q: What about the Activity (MCF7 [36]) of the same compound?
A: Active

Q: And the inhibition (MCF7 [37])?
A: Active

Q: And the IC50 [38]?
A: 0.064 µM

Q: And the fold change (FC) [39]?
A: 1.4

Q: And the CC50 at 48 h ([40]; Vero cells, read-out: LC50)?
A: 1.5 µM

Q: And the Activity ([40]; vero, 48 h)?
A: Dose-dependent effect
